Columns and labels:
PI4KIIIβ = PI4KIIIβ (Homo sapiens, UniProt Q9UBF8); test: PI4KIIIβ lipid kinase membrane capture assay; assay type: biochemical; details: for potency for PI4KIIIβ compared with compound 1: relative to compound 1, Fig. 2A
In short: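 Recombinant PI4KIIIβ with a phosphoinositide substrate and γ32P-ATP in a membrane-capture format. Test compound diluted into 10% DMSO and kinase assay buffer. After the reaction, a 4 µL aliquot was spotted on 0.2 µm nitrocellulose, dried 5 min under a heat lamp, then washed once for 30 s and 6×5 min in 1M NaCl/1% phosphoric acid.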

PI3Kγ = PI3Kγ (Homo sapiens, UniProt P48736); test: PI3Kγ lipid kinase membrane capture assay; assay type: biochemical; details: for fold selective over PI3Kγ: PI4KIIIβ versus PI3Kγ; for potency for PI3Kγ compared with compound 1: relative to compound 1, Fig. 2A
In short: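 Radiometric membrane-capture assay. For PI3Kγ, 5nM enzyme was preincubated 15 min with test compound, then cold ATP plus γ32P-ATP was added for 15 min. PI3Kγ final conditions: 50mM HEPES pH 7.5, 100mM NaCl, 0.03% CHAPS, 10mM MgCl2, 80µM PIP2, 10µM ATP, 1uCi. PI4KIIIβ ran 30 min with 2.5nM enzyme, 100µM PI, Bis-Tris Propane pH 7.5, Triton X-100, 10µM ATP, 1uCi. Both used 2% DMSO final.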

PI3Kδ = PI3Kδ (Homo sapiens, UniProt O00329); test: PI3Kδ lipid kinase membrane capture assay; assay type: biochemical; details: for fold selective over PI3Kδ: PI4KIIIβ versus PI3Kδ; for potency for PI3Kδ compared with compound 1: relative to compound 1, Fig. 2A
vps34 = vps34 (Homo sapiens, UniProt Q8NEB9); test: vps34 lipid kinase membrane capture assay; assay type: biochemical; details: for potency for vps34 compared with compound 1: relative to compound 1, Fig. 2A; for inhibition of vps34: concentrations up to 20 µM, MnCl2
In short: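 Recombinant vps34 (10nM) was preincubated 15 min with test compound diluted in 10% DMSO/kinase buffer. Cold ATP plus γ32P-ATP (final 10µM ATP, 2.5uCi) was added and the reaction ran 1 hour. Final buffer: 50mM HEPES pH 7.5, 0.1% CHAPS, 2mM MnCl2, 1mM EGTA, 2mM DTT, 100µM PI, 500ng/µL BSA, 2% DMSO. Product was spotted on nitrocellulose and washed in 1M NaCl/1% phosphoric acid.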

[1] = system: HCVcc genotype 2a reporter virus J6/JFH1-GLuc in Huh 7.5 cells; test: HCV2a antiviral assay; assay type: cell-based, Hepatitis C virus; details: Huh 7.5 cells stably infected with J6/JFH1-GLuc, three days incubation

Sequence of PI3Kγ (P48736 whole entry): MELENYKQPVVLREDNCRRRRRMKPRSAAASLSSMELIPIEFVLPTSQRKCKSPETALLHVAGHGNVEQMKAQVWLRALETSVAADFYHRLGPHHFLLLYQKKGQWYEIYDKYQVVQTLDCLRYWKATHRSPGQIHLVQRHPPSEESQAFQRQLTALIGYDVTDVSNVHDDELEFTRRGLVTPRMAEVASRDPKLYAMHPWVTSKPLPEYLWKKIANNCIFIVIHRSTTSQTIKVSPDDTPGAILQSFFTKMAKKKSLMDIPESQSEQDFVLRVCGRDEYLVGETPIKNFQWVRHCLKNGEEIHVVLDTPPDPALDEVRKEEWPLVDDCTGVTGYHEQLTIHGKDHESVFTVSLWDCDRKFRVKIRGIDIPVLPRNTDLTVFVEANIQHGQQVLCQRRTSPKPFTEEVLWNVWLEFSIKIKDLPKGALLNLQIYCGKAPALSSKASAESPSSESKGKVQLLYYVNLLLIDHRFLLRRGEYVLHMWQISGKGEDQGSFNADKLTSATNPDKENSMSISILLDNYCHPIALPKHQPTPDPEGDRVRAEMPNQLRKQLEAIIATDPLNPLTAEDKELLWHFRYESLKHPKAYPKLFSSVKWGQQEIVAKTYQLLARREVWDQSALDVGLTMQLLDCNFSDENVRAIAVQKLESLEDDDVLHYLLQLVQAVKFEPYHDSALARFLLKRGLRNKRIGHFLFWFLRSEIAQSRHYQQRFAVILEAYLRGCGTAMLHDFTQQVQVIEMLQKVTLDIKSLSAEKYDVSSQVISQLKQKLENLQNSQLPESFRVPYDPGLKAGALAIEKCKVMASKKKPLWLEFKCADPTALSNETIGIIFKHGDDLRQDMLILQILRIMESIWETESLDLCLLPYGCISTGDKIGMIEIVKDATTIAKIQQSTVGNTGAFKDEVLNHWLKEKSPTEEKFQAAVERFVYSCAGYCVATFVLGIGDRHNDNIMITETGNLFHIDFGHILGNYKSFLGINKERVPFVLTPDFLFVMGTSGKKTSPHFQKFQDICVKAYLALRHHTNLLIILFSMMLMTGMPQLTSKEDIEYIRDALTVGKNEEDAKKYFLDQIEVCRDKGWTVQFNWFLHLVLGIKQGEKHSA
Sequence of PI3Kδ (O00329 whole entry): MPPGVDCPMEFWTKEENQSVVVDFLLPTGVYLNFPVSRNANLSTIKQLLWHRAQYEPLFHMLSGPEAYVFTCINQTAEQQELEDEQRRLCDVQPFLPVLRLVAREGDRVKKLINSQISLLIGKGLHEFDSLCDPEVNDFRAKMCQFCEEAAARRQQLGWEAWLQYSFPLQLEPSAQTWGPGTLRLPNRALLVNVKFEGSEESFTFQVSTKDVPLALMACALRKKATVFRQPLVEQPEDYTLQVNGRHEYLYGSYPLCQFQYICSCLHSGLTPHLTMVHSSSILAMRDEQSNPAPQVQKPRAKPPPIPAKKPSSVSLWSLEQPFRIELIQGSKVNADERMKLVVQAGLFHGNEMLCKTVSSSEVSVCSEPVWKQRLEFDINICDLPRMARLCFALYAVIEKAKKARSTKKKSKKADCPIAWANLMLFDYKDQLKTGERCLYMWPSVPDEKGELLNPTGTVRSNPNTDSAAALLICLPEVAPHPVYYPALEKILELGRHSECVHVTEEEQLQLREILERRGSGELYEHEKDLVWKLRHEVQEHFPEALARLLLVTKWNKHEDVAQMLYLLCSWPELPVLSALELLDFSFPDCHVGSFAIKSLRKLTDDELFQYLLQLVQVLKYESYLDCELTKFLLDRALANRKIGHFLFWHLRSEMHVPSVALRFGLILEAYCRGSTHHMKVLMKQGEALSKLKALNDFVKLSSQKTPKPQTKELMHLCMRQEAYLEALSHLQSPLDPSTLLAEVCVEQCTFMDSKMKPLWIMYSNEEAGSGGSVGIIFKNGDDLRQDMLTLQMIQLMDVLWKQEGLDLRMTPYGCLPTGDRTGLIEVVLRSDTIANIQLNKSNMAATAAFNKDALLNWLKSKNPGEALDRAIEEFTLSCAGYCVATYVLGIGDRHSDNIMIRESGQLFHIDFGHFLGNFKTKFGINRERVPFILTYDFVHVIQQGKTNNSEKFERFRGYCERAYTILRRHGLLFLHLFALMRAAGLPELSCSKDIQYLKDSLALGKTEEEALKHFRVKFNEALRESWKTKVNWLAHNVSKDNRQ
Sequence of PI3Kδ (P27986 whole entry partner): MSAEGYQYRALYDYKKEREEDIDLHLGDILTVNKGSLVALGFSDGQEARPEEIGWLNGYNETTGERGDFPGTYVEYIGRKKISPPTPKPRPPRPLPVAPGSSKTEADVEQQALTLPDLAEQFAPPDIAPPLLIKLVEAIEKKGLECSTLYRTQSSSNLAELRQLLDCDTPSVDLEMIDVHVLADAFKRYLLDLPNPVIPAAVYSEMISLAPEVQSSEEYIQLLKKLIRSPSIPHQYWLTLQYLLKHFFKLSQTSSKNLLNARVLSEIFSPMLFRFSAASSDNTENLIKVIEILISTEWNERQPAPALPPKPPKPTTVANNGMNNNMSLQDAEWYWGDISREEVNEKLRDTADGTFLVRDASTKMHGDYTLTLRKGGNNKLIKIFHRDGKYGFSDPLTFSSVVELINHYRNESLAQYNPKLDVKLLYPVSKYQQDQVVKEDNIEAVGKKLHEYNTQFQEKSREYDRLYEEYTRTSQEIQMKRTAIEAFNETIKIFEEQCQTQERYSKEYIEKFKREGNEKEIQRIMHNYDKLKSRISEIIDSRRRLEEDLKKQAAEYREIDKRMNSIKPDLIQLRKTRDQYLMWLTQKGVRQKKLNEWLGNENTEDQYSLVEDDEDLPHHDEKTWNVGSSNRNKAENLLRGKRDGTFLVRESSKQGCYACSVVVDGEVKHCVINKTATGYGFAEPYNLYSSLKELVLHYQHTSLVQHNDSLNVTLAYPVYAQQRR
Sequence of vps34 (Q8NEB9 whole entry): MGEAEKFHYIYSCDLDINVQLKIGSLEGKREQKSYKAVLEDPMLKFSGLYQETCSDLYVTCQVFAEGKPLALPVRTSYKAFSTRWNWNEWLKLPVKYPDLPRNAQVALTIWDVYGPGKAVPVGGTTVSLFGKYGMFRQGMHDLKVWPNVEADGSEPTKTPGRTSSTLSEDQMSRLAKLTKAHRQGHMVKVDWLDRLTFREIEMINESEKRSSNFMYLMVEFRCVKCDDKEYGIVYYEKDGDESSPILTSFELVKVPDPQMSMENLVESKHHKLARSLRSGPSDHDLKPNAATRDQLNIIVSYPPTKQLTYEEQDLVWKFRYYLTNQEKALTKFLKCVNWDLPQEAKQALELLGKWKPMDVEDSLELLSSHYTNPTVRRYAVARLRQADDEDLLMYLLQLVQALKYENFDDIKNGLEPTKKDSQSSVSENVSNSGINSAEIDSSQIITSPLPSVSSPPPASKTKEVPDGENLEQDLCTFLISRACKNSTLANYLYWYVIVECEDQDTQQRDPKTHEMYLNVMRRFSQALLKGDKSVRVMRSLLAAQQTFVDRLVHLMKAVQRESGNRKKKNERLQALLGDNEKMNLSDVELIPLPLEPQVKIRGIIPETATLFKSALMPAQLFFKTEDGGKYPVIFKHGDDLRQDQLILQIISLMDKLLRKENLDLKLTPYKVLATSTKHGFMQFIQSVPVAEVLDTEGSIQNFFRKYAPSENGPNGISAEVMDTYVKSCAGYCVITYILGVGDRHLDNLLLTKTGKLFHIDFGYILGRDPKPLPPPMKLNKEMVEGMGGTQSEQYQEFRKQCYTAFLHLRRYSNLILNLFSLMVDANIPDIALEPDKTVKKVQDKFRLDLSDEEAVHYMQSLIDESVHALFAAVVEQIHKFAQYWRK
Sequence of PI4KIIIβ (Q9UBF8 whole entry): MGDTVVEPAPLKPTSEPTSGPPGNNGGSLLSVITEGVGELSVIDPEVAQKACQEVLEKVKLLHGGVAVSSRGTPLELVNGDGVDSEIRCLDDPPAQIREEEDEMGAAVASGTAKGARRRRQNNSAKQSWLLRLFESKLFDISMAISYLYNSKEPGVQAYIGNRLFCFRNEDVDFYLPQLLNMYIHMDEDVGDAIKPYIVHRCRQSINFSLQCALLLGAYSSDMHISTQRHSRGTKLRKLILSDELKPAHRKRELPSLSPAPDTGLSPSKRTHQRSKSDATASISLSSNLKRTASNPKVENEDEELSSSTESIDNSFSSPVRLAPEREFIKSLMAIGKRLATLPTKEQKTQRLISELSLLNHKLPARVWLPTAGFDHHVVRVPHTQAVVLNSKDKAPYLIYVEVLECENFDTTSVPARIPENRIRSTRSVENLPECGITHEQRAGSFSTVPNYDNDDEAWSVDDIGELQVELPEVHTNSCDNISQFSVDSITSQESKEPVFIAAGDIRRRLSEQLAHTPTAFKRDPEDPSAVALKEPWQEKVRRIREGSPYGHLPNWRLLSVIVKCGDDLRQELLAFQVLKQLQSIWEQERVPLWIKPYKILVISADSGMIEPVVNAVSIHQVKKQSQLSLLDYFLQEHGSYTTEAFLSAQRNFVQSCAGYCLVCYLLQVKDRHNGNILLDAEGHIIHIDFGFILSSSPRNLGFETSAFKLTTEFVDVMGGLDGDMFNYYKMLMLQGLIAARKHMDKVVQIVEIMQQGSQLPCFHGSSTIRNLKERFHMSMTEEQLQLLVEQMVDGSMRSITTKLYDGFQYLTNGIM

For `COc1ccc(-c2sc(NC(C)=O)nc2C)cc1S(=O)(=O)NCCO` [compound 3], the “potency for PI4KIIIβ compared with compound 1” value (PI4KIIIβ) was “increase in potency”, the “fold selective over PI3Kγ” value (PI3Kγ) was over 40 fold and the “fold selective over PI3Kδ” value (PI3Kδ) was over 40 fold.

For `CC(=O)Nc1nc(C)c(-c2ccc(Br)c(S(=O)(=O)NCCO)c2)s1` [compound 2], the “potency for PI4KIIIβ compared with compound 1” value (PI4KIIIβ) was “slight increase in potency”, the “potency for PI3Kγ compared with compound 1” value (PI3Kγ) was “slight decrease in potency” and the “potency for PI3Kδ compared with compound 1” value (PI3Kδ) was “slight increase in potency”. The “potency for vps34 compared with compound 1” value (vps34) was “slight increase in potency”.

In the case of `CC(=O)Nc1nc(C)c(-c2ccc(Cl)c(S(=O)(=O)Nc3ccc(F)cc3)c2)s1` [compound 7], the “potency for PI4KIIIβ compared with compound 1” value (PI4KIIIβ) is reported as “minimal differences in both potency and specificity”.

For `COc1ccc(-c2sc(NC(=O)C(C)(C)C)nc2C)cc1S(=O)(=O)Nc1ccc(O)cc1` [compound 10], the “fold selective for PI4KIIIβ across all enzymes tested” value (PI4KIIIβ; panel of nine related lipid kinases) was over 200 fold, the “fold selective over PI3Kγ” value (PI3Kγ) was over 1000 fold and the “fold selective over PI3Kδ” value (PI3Kδ) was over 200 fold. The “inhibition of vps34” value (vps34) was “no inhibition” and the “anti-viral activity against Hepatitis C Virus and toxicity” value [1] was “best combination of anti-viral efficacy, and lowest toxicity”.

`CC(=O)Nc1nc(C)c(-c2ccc(Cl)c(S(=O)(=O)Nc3ccc(O)cc3)c2)s1` [compound 6] was tested, and the “potency for PI4KIIIβ compared with compound 1” value (PI4KIIIβ) was “large increase in potency”, the “potency for PI3Kγ compared with compound 1” value (PI3Kγ) was “large increase in potency” and the “potency for PI3Kδ compared with compound 1” value (PI3Kδ) was “large increase in potency”. The “potency for vps34 compared with compound 1” value (vps34) was “large increase in potency”.

In the case of `Cc1nc(NC(=O)C2CCCC2)sc1-c1ccc(Cl)c(S(=O)(=O)NCCO)c1` [compound 5], the “fold selective over PI3Kγ” value (PI3Kγ) is reported as over 90 fold.

`COc1ccc(-c2sc(NC(=O)C3CCCC3)nc2C)cc1S(=O)(=O)Nc1ccc(O)cc1` [compound 9] was tested, and the “fold selective over PI3Kγ” value (PI3Kγ) was over 140 fold, the “fold selective over PI3Kδ” value (PI3Kδ) was over 20 fold and the “inhibition of vps34” value (vps34) was “no inhibition”. For the same compound, the “anti-viral activity against Hepatitis C Virus and toxicity” value [1] was “best combination of anti-viral efficacy, and lowest toxicity”.

For `Cc1nc(NC(=O)C(C)(C)C)sc1-c1ccc(Cl)c(S(=O)(=O)NCCO)c1` [compound 4], the “fold selective over PI3Kγ” value (PI3Kγ) was over 600 fold.
